Measured values from different studies.
Compare with care: the assays were run in different laboratories.
CHEK2: Serine/threonine-protein kinase Chk2 (CHEK2, Homo sapiens, UniProt O96017)
CHEK2 I157T: Serine/threonine-protein kinase Chk2 (CHEK2, Homo sapiens, UniProt O96017, I157T)

With `N#CC1c2c([nH]c3c(Cl)c(Cl)ccc23)C(=O)NC12CCCCC2` (racemic) the ΔTm was 0.1 °C (CHEK2; thermal stability, DSF; 10 µM).
`CCCOc1ccc(OC)c(F)c1C(=O)c1ccc(C(=O)N[C@@H]2CNC[C@H]2NC(=O)c2ccc3[nH]ncc3c2)cc1` gave a remaining activity of 16% (CHEK2 I157T; enzyme activity, inhibitor; 10 µM).
The ΔTm of `Cn1c2c(c3ccc(Cl)c(Cl)c31)C(C#N)C1(CCOCC1)NC2=O` (stereo not drawn) is reported as -0.3 °C (CHEK2; thermal stability, DSF; 10 µM).
`O=C1NC(=O)c2cc(Nc3ccc(F)cc3)c(Nc3ccc(F)cc3)cc21` has a remaining signal of 94.3% (CHEK2; cell-free assay; 0.5 µM).
The inhibition of `CNC(=O)c1cc(Oc2ccc(NC(=O)Nc3ccc(Cl)c(C(F)(F)F)c3)cc2)ccn1` is reported as -9% (CHEK2 I157T; enzyme activity, inhibitor; 0.3 µM).
With `Cc1cc(NC(=O)c2cccc3cc(-c4cccc5[nH]nc(N)c45)ccc23)ccc1F` the activity vs control was 102% (CHEK2; enzyme activity, inhibitor; 0.1 µM).
`CCCCN(CCCC)C(=O)CN1C[C@H](c2cc(OC)c3c(c2)OCO3)[C@@H](C(=O)O)[C@@H]1CC(C)(C)CCC` has a remaining binding of 100% (CHEK2; cell-free assay, competition with immobilised ligand; 1 µM).
With `O=C1NC(=O)c2c1c1c3ccccc3[nH]c1n1cncc21` the remaining signal was 21.2% (CHEK2; cell-free assay; 0.5 µM).
`Cn1c2c(Cl)c(Cl)ccc2c2cc[nH]c(=O)c21` has a ΔTm of 0.2 °C (CHEK2; thermal stability, DSF; 10 µM).
With `CCCOc1ccc([C@H]2[C@H](C(=O)O)[C@@H](c3ccc4c(c3)OCO4)CN2CC(=O)Nc2c(CC)cccc2CC)cc1` the remaining binding was 88% (CHEK2; cell-free assay, competition with immobilised ligand; 1 µM).
`CN(C)C1CCN(CC#Cc2nn(C3CCCC3)c3nc(NCc4ccccc4)ncc23)C1` (stereo not drawn) gave an inhibition of 7% (CHEK2; enzyme activity, inhibitor, FRET; 1 µM).
`Cn1c2c(c3ccc(Cl)c(Cl)c31)C(C#N)C1(CCCC1)NC2=O` (stereo not drawn) gave a ΔTm of 0 °C (CHEK2; thermal stability, DSF; 10 µM).
With `N#CCCc1ccc2c(c1)-c1[nH]c3ccc([N+](=O)[O-])cc3c1CC(=O)N2` the remaining signal was 12.6% (CHEK2; cell-free assay; 0.5 µM).
For `Cn1c2c(Cl)c(Cl)ccc2c2cn[nH]c(=O)c21`, the ΔTm was -0.4 °C (CHEK2; thermal stability, DSF; 10 µM).
The remaining binding of `O=C1CCc2cc(Nc3cc(OC4CCOCC4)c([N+](=O)[O-])cc3Cl)ccc2N1` is reported as 69% (CHEK2; cell-free assay, competition with immobilised ligand; 1 µM).
The inhibition of `Cc1ccc(Nc2nccc(N(C)c3ccc4c(C)n(C)nc4c3)n2)cc1S(N)(=O)=O` is reported as -13% (CHEK2; enzyme activity, inhibitor; 0.3 µM).
With `CS(=O)(=O)N1CCCC(NC(=O)[C@H](CCC2CCCCC2)NC(=O)c2ccc(CNc3ncnc4c3nnn4-c3ccccc3)cc2)C1` (stereo partly drawn) the remaining binding was 100% (CHEK2; cell-free assay, competition with immobilised ligand; 0.1 µM).
For `C#Cc1cccc(Nc2ncnc3cc(OCCOC)c(OCCOC)cc23)c1`, the remaining signal was 100% (CHEK2; cell-free assay; 0.5 µM).
For `CC(C)CC(=O)N1CCc2nc(-c3ccc(Br)cc3)nc(N(C)Cc3ccccc3)c2C1`, the remaining binding was 100% (CHEK2; cell-free assay, competition with immobilised ligand; 0.1 µM).
`Cn1c2c(c3ccc(Cl)c(Cl)c31)C(C#N)C1(CCNCC1)NC2=O` (racemic) gave a ΔTm of 0.2 °C (CHEK2; thermal stability, DSF; 10 µM).
For `Nc1ncnc2occ(-c3ccc(NC(=O)Nc4cc(C(F)(F)F)ccc4F)cc3)c12`, the remaining signal was 13% (CHEK2; cell-free assay, inhibitor; 20 µM).
`CC(=O)C1=C(C)N(c2cccc(C(F)(F)F)c2)C(=O)N[C@@H]1c1ccc(C#N)nc1` has a remaining binding of 85.6% (CHEK2; cell-free assay, competition with immobilised ligand; 1 µM).
With `C[S+]([O-])c1ccc(-c2nc(-c3ccncc3)c(-c3ccc(F)cc3)[nH]2)cc1` (stereo not drawn) the remaining signal was 99.6% (CHEK2; cell-free assay; 0.5 µM).
The remaining binding of `CN([C@@H]1CCc2c(CC(=O)O)c3ccccc3n2C1)S(=O)(=O)c1ccc(F)cc1` is reported as 100% (CHEK2; cell-free assay, competition with immobilised ligand; 1 µM).
`Cc1cnc(NC2CCOCC2)nc1-n1cnc(C(=O)NC(CN)c2cc(F)cc(Cl)c2)c1` (stereo not drawn) has a remaining activity of 82% (CHEK2 I157T; enzyme activity, inhibitor, radiometric; 1 µM).
`CN1CCC2(CC1)NC(=O)c1c(c3ccc(Cl)c(Cl)c3n1C)C2C#N` (racemic) gave a ΔTm of -0.3 °C (CHEK2; thermal stability, DSF; 10 µM).
`O=C(Nc1cccnn1)N1CC(C/C=C/c2cncc(Oc3ccc(C(F)(F)F)cn3)n2)C1` gave a remaining binding of 100% (CHEK2; cell-free assay, competition with immobilised ligand; 1 µM).
